Bioassay records as filed in PubChem BioAssay.
SMARCA2 act = SMARCA2 (BRM) function activators, primary screen, cell-based, luminescence, high throughput; MG213 cells, MMTV-luciferase reporter, dexamethasone, overnight; activation, % at 9.1 µM; hit rate 1% among 370,000; in the data active = activation above about 7.8%;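 also: 0% = vehicle wells and 100% = reference activator wells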
MPTP block = mitochondrial permeability transition pore inhibitors, primary screen, biochemical, isolated mouse mitochondria, absorbance | Ca2+ swelling absorbance, 30 min | hit rate 1.4% among 360,000 | inhibition, % at 10 µM;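 active = inhibition of 50% or more, scaled per plate between neutral and stimulator controls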;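 also: 0% = DMSO wells given calcium and 100% = 1 mM EGTA wells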
MC4R barr agon = MC4R agonists recruiting beta-arrestin, primary screen, cell-based, luminescence, agonist arm of biased-ligand search | Melanocortin receptor 4 (Homo sapiens), P32245 | U2OS MC4R beta-arrestin complementation; percent of melanotan II response, DMSO zero | activation, % at 8.9 µM | hit rate 0.98% among 360,000 | AID 540308, 2011;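 active = activation above a per-plate cutoff, the mean activation of sample wells on that plate plus 3 SD, cut at about 8% in these data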
ATG4B inhibitor = ATG4B protease inhibitors, primary screen, biochemical, fluorescence, uHTS | Cysteine protease ATG4B (Homo sapiens), Q9Y4P1 | hit rate 0.51% among 340,000 | inhibition, % at 8.33 µM | ATG4B cleavage of LC3-PLA2, NBD-HPC fluorescence, 1 h; in the data active = inhibition above about 40%
MC4R antagonist = MC4R antagonists of cAMP signaling, primary screen, cell-based, TR-FRET, antagonist arm of biased-ligand search. Melanocortin receptor 4 (Homo sapiens), P32245. MC4R-expressing cells, MTII-stimulated cAMP, LANCE TR-FRET. inhibition, % at 6.5 µM. hit rate 0.48% among 360,000;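 active = inhibition above its plate's cutoff, the mean of tested wells on that plate plus 3 SD, cut at about 29% in these data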;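 also: 0% = Melanotan II alone and 100% = Melanotan II plus saturating MCL0020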
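material = U2OS cells stably expressing human melanocortin 4 receptor (MC4R) | also added = Melanotan II challenge | dosing = single nominal compound dose of 6.5 µM | detection = TR-FRET with Eu-cAMP and labeled anti-cAMP, 671 nm | replication = singlicate | timing = compound 30 min, challenge 1 h, detection 1 h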
MC4R barr ag = MC4R beta-arrestin agonists, retest, confirmation, cell-based, luminescence, U2OS | shares compounds with MC4R barr agon | U2OS MC4R beta-arrestin recruitment; scaled DMSO 0%, Melanotan II 100% | activation, % at 8.9 µM | hit rate 31% among 2,400 | AID 602192, 2012;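 active = mean activation across replicates above the hit cutoff set in the earlier primary screen, cut at about 8% in these data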
MOR-DOR barr ag = agonists of MOR-DOR heterodimerization, counter-screen for MC4R biased agonist project, cell-based, luminescence; shares compounds with MC4R barr agon; U2OS PathHunter beta-arrestin, beta-gal luminescence; percent of deltorphin B response, DMSO zero; activation, % at 9.2 µM; hit rate 5.8% among 2,400; AID 602194, 2012;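 active = mean activation across replicates exceeds the hit threshold derived in the earlier primary screen, cut at about 18% in these data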;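 also: 100% = deltorphin B at 0.9 µM final and 0% = DMSO alone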
The depositor's hits bear a star. In the library only some 4.1% were active in any assay of this set; here they are far more common.

For COc1ccc(F)cc1-c1cc(NC=O)c2ncc(-c3cccc(C(F)(F)F)c3)n2c1 the results were SMARCA2 act 2, MPTP block 0, MC4R barr agon 10*, MC4R antagonist -23, MC4R barr ag 6 and MOR-DOR barr ag 2.
CC1CCN(Cc2c(C(=O)N/N=C/c3cccc(C(F)(F)F)c3)nnn2-c2nonc2N)CC1 was read as SMARCA2 act -4, MPTP block 4, MC4R barr agon 5, ATG4B inhibitor 5 and MC4R antagonist 12.
Screening Cc1cccc(NC(=O)Nc2ccc(C)cc2Br)c1 returned SMARCA2 act 8, MPTP block 13, MC4R barr agon 12*, ATG4B inhibitor 3, MC4R antagonist 6, MC4R barr ag 3 and MOR-DOR barr ag 9.
Screening O=C(Nc1ccc(F)cc1)N1CCCN(c2nccc(C(F)(F)F)n2)CC1 returned SMARCA2 act -4, MPTP block 0, MC4R barr agon 0, ATG4B inhibitor 3 and MC4R antagonist 12.
`O=C(CSc1nnnn1-c1ccc(F)cc1)Nc1nc2ccccc2s1` gave SMARCA2 act -3, MPTP block 1, MC4R barr agon 31*, ATG4B inhibitor 3, MC4R antagonist 5, MC4R barr ag 0 and MOR-DOR barr ag 8.
`C=CCSc1nnc(NC(=O)C2CC(=O)N(Cc3ccc(C)cc3)C2)s1` (centres undefined) gave SMARCA2 act -5, MPTP block 0, MC4R barr agon 0, ATG4B inhibitor -7 and MC4R antagonist 4.
COC(=O)CC#C[C@H](C)[C@@H](NS(=O)(=O)c1ccc(C)cc1)C1CCCCC1 was read as SMARCA2 act -1.
For C[C@@H]1C[C@H]2[C@@H](Cc3ccccc3)C(=O)N3[C@H](c4ccccc4)[C@H](C)C[C@H]3[C@@H](Cc3ccccc3)C(=O)N2[C@@H]1c1ccccc1 the results were SMARCA2 act -4.
Screening O=C(Cc1cccs1)Nc1ccc(-c2nnc(-c3ccco3)o2)cc1 returned SMARCA2 act 2, MPTP block 3, MC4R barr agon 11*, ATG4B inhibitor -1, MC4R antagonist 7, MC4R barr ag 4 and MOR-DOR barr ag 6.
Screening CC(C)(C)c1ccc(-c2nnc(SCC(=O)Nc3ccc(S(=O)(=O)Nc4nccs4)cc3)n2-c2ccc(Cl)cc2)cc1 returned SMARCA2 act 1.
Screening CC(C)(C)C1=Nn2c(nnc2-c2ccc(C(C)(C)C)cc2)SC1 returned SMARCA2 act -6.
Screening Cc1ccc(-c2nnc(-c3ccc4ccccc4c3)o2)cc1 returned SMARCA2 act 3, MPTP block 0, MC4R barr agon 10*, ATG4B inhibitor -4, MC4R antagonist 3, MC4R barr ag -4 and MOR-DOR barr ag 1.
For Fc1ccc(-n2nnnc2-c2cnc(-c3cccs3)nc2C(F)(F)F)cc1 the results were SMARCA2 act -4, MPTP block 18, MC4R barr agon 11*, ATG4B inhibitor -10, MC4R antagonist 21, MC4R barr ag -1 and MOR-DOR barr ag 7.
For COc1ccc(NC(=O)c2cccc(N3C(=O)C4CCC(C)CC4C3=O)c2)c(OC)c1 (centres undefined) the results were SMARCA2 act -1, MPTP block 1, MC4R barr agon -1, ATG4B inhibitor -1 and MC4R antagonist 0.
Screening Cc1ccc(NC(=O)CN2CCOCC2)cc1 returned SMARCA2 act 3, MPTP block -2, MC4R barr agon -1, ATG4B inhibitor 3 and MC4R antagonist 10.
